Consider twelve compounds from ChEMBL document CHEMBL3817732, “Rational Design of Calpain Inhibitors Based on Calpastatin Peptidomimetics” (J Med Chem, 2016).

The source made the active and inactive calls. The rule behind the calls is not given here.

The species named for assay [1] is Rattus norvegicus. Kind of assay: Inhibition of rat recombinant C-terminal His-tagged calpain-2 expressed in Escherichia coli BL21(DE3) assessed as cleavage of (EDANS)-EPLFAERK-(DABCYL) at 100 uM in presence of CaCl2 by fluorescence spectrometer relative to control.
For assay [2], the species on record is Rattus norvegicus. Kind of assay: Inhibition of rat calpain-1 assessed as cleavage of (EDANS)-EPLFAERK-(DABCYL) at 100 uM in presence of CaCl2 by fluorescence spectrometer relative to control.
Assay [3] concerns the target Procathepsin L (Homo sapiens) (UniProt P07711). Description: Inhibition of human liver cathepsin L assessed as cleavage of Z-FR-AMC at 100 uM by fluorescence spectrometer.
Assay [4] in a line: Competitive inhibition of rat recombinant C-terminal His-tagged calpain-2 expressed in Escherichia coli BL21(DE3) using (EDANS)-EPLFAERK-(DABCYL) as substrate assessed as enzyme/inhibitor complex in presence of CaCl2 by Michaelis-Menten plot analysis.
Assay [5] can be described thus: Competitive inhibition of porcine erythrocyte calpain-2 using Suc-Leu-Tyr-AMC as substrate. Further details: species or system Sus scrofa.
The species named for assay [6] is Rattus norvegicus. Description: Inhibition of rat recombinant calpain-1 protease core expressed in Escherichia coli BL21(DE3) assessed as cleavage of (EDANS)-EPLFAERK-(DABCYL) at 100 uM in presence of CaCl2 by fluorescence spectrometer.
The next assay concerns the target T1, Papain (Carica papaya) (UniProt P00784).
T1 sequence (whole entry): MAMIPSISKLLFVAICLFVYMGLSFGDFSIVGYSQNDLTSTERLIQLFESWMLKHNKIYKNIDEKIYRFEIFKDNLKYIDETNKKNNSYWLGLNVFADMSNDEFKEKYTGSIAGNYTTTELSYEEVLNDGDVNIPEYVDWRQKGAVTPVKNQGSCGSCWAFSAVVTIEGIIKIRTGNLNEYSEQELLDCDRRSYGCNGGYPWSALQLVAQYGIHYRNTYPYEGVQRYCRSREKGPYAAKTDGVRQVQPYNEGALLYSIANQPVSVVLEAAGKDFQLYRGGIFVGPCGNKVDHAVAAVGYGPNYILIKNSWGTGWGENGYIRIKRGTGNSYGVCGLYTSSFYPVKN
Kind of assay: Inhibition of papaya papain assessed as cleavage of (EDANS)-EPLFAERK-(DABCYL) at 100 uM by fluorescence spectrometer.

For assay [7], the species on record is Rattus norvegicus. Kind of assay: Binding affinity to rat recombinant C-terminal His-tagged calpain-2 C105S mutant expressed in Escherichia coli BL21(DE3) at 25 to 50 uM in presence of CaCl2 and trypsin by MALDI-TOFpeptide fingerprinting method. The procedure, abridged:
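The mixture is exposed to long-wave UV for 2.5 h, with a DMSO control. Photoadducts are tryptically digested and identified by MALDI-TOF mass fingerprinting.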

The species entered for assay [8] is Rattus norvegicus. Description: Activation of rat recombinant calpain-1 protease core expressed in Escherichia coli BL21(DE3) assessed as cleavage of (EDANS)-EPLFAERK-(DABCYL) at 100 uM in presence of CaCl2 by fluorescence spectrometer.
A short description of assay [9]: Mixed-type inhibition of rat recombinant C-terminal His-tagged calpain-2 expressed in Escherichia coli BL21(DE3) using (EDANS)-EPLFAERK-(DABCYL) as substrate assessed as enzyme/substrate/inhibitor complex in presence of CaCl2 by Michaelis-Menten plot analysis.
Assay [10] can be described thus: Mixed-type inhibition of rat recombinant C-terminal His-tagged calpain-2 expressed in Escherichia coli BL21(DE3) using (EDANS)-EPLFAERK-(DABCYL) as substrate assessed as enzyme/inhibitor complex in presence of CaCl2 by Michaelis-Menten plot analysis.
A short description of assay [11]: Non-competitive inhibition of rat recombinant C-terminal His-tagged calpain-2 expressed in Escherichia coli BL21(DE3) using (EDANS)-EPLFAERK-(DABCYL) as substrate assessed as enzyme/inhibitor complex in presence of CaCl2 by Michaelis-Menten plot analysis.
A short description of assay [12]: Non-competitive inhibition of rat recombinant C-terminal His-tagged calpain-2 expressed in Escherichia coli BL21(DE3) using (EDANS)-EPLFAERK-(DABCYL) as substrate assessed as enzyme/substrate/inhibitor complex in presence of CaCl2 by Michaelis-Menten plot analysis.
Assay [13] in a line: Inhibition of calpain-1 (unknown origin) using H-Glu(Edans)-Pro-Leu-Phe-Ala-Glu-Arg-Lys(Dabcyl)-OH as substrate measured every 13 secs for 1 hr by fluorescence assay. Further details: […].

As a reminder, the inhibition is the relative decrease from the control value, in per cent. For orientation: Ki means the equilibrium dissociation constant of an inhibitor or competing ligand from its target.

Chain of Procathepsin L (Homo sapiens) (P07711 114-333 limits assumed): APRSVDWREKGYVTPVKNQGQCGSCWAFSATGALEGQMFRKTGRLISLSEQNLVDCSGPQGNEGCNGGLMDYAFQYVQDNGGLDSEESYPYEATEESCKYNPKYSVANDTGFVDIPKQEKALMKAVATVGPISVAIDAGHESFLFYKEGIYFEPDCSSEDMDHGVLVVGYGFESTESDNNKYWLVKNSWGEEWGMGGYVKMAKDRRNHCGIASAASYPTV

For `CC[C@H](C)[C@H](NC(=O)C/N=C1\N[C@@H](C)[C@@H](C(=O)NC(C)(C)C)N2CCC[C@H]12)C(=O)N[C@H](CCCN)C(=O)O`, the inhibition was determined as 67% in the assay filed under Rattus norvegicus [1] and 14% in the assay filed under Rattus norvegicus [2].
For the compound `CC(C)[C@H](NC(=O)C/N=C1\N[C@@H](C)[C@@H](C(=O)NC(C)(C)C)N2CCC[C@H]12)C(=O)N[C@H](CCCN)C(=O)O`, the inhibition was found to be 79% in the assay filed under Rattus norvegicus [1] and 17% in [3].
Regarding H-DPMSSTYIEELGKREVTIPPKYRELLA-OH, the inhibitory constant (Ki) in [4] amounted to 0.0168 µM; in assay [5] it was 0.0087 µM.
For `C[C@@H]1N/C(=N\CC(=O)N[C@@H](Cc2ccccc2)C(=O)N[C@H](CCCN)C(=O)O)[C@H]2CCCN2[C@@H]1C(=O)NC(C)(C)C`, the results for the inhibition in the assay listed under Rattus norvegicus [1] and in the assay filed under Rattus norvegicus [2] were 39% and 28%, respectively.
With `C[C@H](NC(=O)C/N=C1\N[C@@H](C)[C@@H](C(=O)NC(C)(C)C)N2CCC[C@H]12)C(=O)N[C@H](CCCN)C(=O)O`, the figures for the inhibition in the assay listed under Rattus norvegicus [1] and in the assay filed under Rattus norvegicus [2] were 66% and 54%, respectively.
For `CC(C)C[C@@H]1NC(=O)[C@H](C)NC(=O)CNC(=O)[C@@H]2CCCN2[C@H](C(=O)NC(C)(C)C)[C@H](C)NC(=O)[C@H](CCCCN)NC1=O`, the figures for the inhibition (in the assay listed under Rattus norvegicus [1]; in the assay listed under Rattus norvegicus [2]; in assay [3]) were 84%, 45% and greater than 85%, respectively. In the assay listed under Rattus norvegicus [6], the inhibition entry was “Active”. For the same compound, the inhibition entry at Papain (Carica papaya) is “inactive”. Besides, the Ki in [4] worked out at 16.6 µM.
With `CC(C)C[C@H](NC(=O)C/N=C1\N[C@@H](CSC2CC(=O)N(c3cccc(C(=O)c4ccccc4)c3)C2=O)[C@@H](C(=O)NC(C)(C)C)N2CCC[C@H]12)C(=O)N[C@H](CCCN)C(=O)O` (stereo partly specified), the inhibition result in the assay filed under Rattus norvegicus [1] and in the assay listed under Rattus norvegicus [7] was “Active” each time.
Consider `C[C@@H]1NC(=O)[C@H](CCCN)NC(=O)CNC(=O)[C@H](CO)NC(=O)CNC(=O)[C@@H]2CCCN2[C@@H]1C(=O)NC(C)(C)C`, for which the inhibition in the assay filed under Rattus norvegicus [1] is 78%; in the assay listed under Rattus norvegicus [2], 38%; in [3] it was greater than 85%. In addition, the outcome in the assay filed under Rattus norvegicus [8] was Active. Also, the inhibition entry on Papain (Carica papaya) is “inactive”. Also, the Ki in assay [9] came to 45.6 µM; in [10], 20.3 µM.
In the case of `CC(C)C[C@@H](NC(=O)C/N=C1\N[C@@H](C)[C@@H](C(=O)NC(C)(C)C)N2CCC[C@H]12)C(=O)N[C@H](CCCN)C(=O)O`, the inhibition is 16% in the assay listed under Rattus norvegicus [1] and greater than 32% in assay [3]. Moreover, the inhibition entry in the assay listed under Rattus norvegicus [2] and in the assay listed under Rattus norvegicus [6] was “Active” each time. Besides, the inhibition entry on Papain (Carica papaya) was “inactive”. The inhibitory constant (Ki) in assay [11] turned out to be 154 µM; in assay [12] it was 119 µM.
Consider `CC(C)C[C@@H]1NC(=O)[C@H](C)NC(=O)CNC(=O)[C@@H]2CCCN2[C@H](C(=O)NC(C)(C)C)[C@H](CSC2CC(=O)N(c3cccc(C(=O)c4ccccc4)c3)C2=O)NC(=O)[C@H](CCCCN)NC1=O` (stereo partly specified), for which the inhibition result in the assay filed under Rattus norvegicus [1] and in the assay filed under Rattus norvegicus [7] was “Active” in each case.
In the case of `CC[C@H](C)[C@H](NC(C)=O)C(=O)N1CCC[C@H]1C(=O)N1CCC[C@H]1C(=O)N[C@@H](CCCCN)C(=O)N[C@@H](Cc1ccc(O)cc1)C(=O)N[C@H]1CSSC[C@@H](C(N)=O)NC(=O)[C@H](CC(C)C)NC(=O)[C@H](CC(C)C)NC(=O)[C@H](CCC(=O)O)NC1=O`, the Ki in assay [13] is 10.2 µM.
For `CC(C)C[C@H](/N=C1\N[C@@H](C)[C@@H](C(=O)NC(C)(C)C)N2CCC[C@H]12)C(=O)N[C@@H](CCCCN)C(=O)NCC(=O)O`, the inhibition (in the assay filed under Rattus norvegicus [1]; in [3]) was greater than 85% in each case. Moreover, the inhibition result in the assay listed under Rattus norvegicus [2] is “Active”. Besides, in the assay listed under Rattus norvegicus [8], the outcome was Active. In addition, on Papain (Carica papaya), the inhibition result is “inactive”. Besides, the Ki in assay [4] was determined as 12.2 µM.
